Measurements from paper PMC9948165 (ACS Omega, 2023).

Experiments:
Assay type in all cases: cell-based, human
[1] = tested on: A549 cells; assay: MTT cytotoxicity assay, A549; conditions: read-out: IC50 A549 cells, 72 h
In short: (§1)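 Cells seeded at 5 × 10^3 per well in 96-well plates and left overnight: A549 and HCT116 in RPMI-1640, LO2 in DMEM. Medium replaced with test compound at 100, 50, 25, 12.5, 6.25, 3.125 or 1.5625 μM for 72 h; medium-only control. MTT (5 mg/mL) added for 4 h, formazan dissolved in DMSO, OD read at 490 nm; IC50 derived.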

[2] = tested on: HCT116 cells; assay: MTT cytotoxicity assay, HCT116; conditions: for IC50: read-out: IC50 HCT116 cells, 72 h
In short: as §1

[3] = tested on: LO2 cells; assay: MTT cytotoxicity assay, LO2 normal hepatocytes; conditions: read-out: IC50 LO2 cells, 72 h, normal hepatocyte cell line
In short: as §1

[4] = tested on: HCT116 cells; assay: Cell cycle analysis by flow cytometry; conditions: HCT116, 10 μM, 24 h
In short: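 HCT116 cells in log phase were seeded at 1 × 10^6 per well in six-well plates and grown 24 h at 37 °C. They were PBS-washed, given fresh medium with 10 μM test compound for 24 h, trypsinised and washed in cold PBS. Cells were fixed in 70% ethanol at −20 °C for 48 h, treated with RNase A at 37 °C for 30 min, then PI for 30 min at RT in the dark. Flow cytometry DNA content was model-fitted into cell-cycle phases.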

SMILES | IC50 [1] | IC50 [2] | IC50 [3] | cell cycle blocking effect [4] | cytotoxicity against HCT116 cells ([2]; at 25 μM, 72 h)
Cc1ccc2cccc([O][Ga]([O]c3cccc4ccc(C)nc34)[O]c3cccc4ccc(C)nc34)c2n1 [CP-2, [Ga(MQL)3]] | 6.1 ± 0.8 µM | 4.7 ± 0.7 µM | 3.3 ± 0.5 µM |  | 
c1cnc2c([O][Ga]([O]c3cccc4cccnc34)[O]c3cccc4cccnc34)cccc2c1 [CP-1, [Ga(HQL)3]] | 3.8 ± 1.1 µM | 1.2 ± 0.2 µM | 8 ± 1 µM |  | 
O=C1[O][Pt]2([NH][C@@H]3CCCC[C@H]3[NH]2)[O]C1=O [oxaliplatin, reference compound] | 3.2 ± 0.2 µM | 8.3 ± 0.4 µM | 2.3 ± 0.3 µM | blocked it in the G1/S/G2 phase with comparable effects | 
Clc1ccc([O][Ga]([O]c2ccc(Cl)c3cccnc23)[O]c2ccc(Cl)c3cccnc23)c2ncccc12 [CP-3, [Ga(ClQL)3]] | 8.7 ± 0.8 µM | 2 ± 0.3 µM | 23.3 ± 5.3 µM |  | 91.98%
N.N.[Cl][Pt][Cl] [cisplatin, reference compound] | 7.5 ± 0.7 µM | 5.7 µM | 0.7 µM | mainly blocked the cell cycle in the S phase | 
